Measured values as given in publication PMC3700807 (Planta medica, 2011).
≈ marks a conversion by molar mass, not a printed value. Like-named read-outs stand apart in the source and are kept apart here.

What was measured:
[1] = tested on: Leishmania donovani promastigotes; assay: Antileishmanial assay, promastigotes; format: cell-based; settings: for IC90: Leishmania donovani, 72 h, read-out: Leishmania donovani Promastigotes IC90
[2] = tested on: Leishmania donovani axenic amastigotes; assay: Antileishmanial assay, axenic amastigotes; format: cell-based; settings: for IC90: Leishmania donovani, 72 h, read-out: Leishmania donovani Axenic Amastigotes IC90
[3] = Cytotoxicity to PMA transformed THP1 cells; format: cell-based; settings: human
[4] = tested on: Leishmania donovani amastigotes in THP1 macrophage cultures; assay: Antileishmanial macrophage-amastigote assay; format: cell-based; settings: mean ± S.D. of three observations; for IC50: Leishmania donovani, THP-1, read-out: Leishmania donovani Macrophage-Amastigotes IC50, amastigotes in THP1 macrophage cultures
[5] = tested on: Plasmodium falciparum D6 (chloroquine-sensitive clone); settings: data reported previously; cited from earlier work
[6] = tested on: VERO cells; settings: VERO cells cytotoxicity; data reported previously; cited from earlier work
[7] = tested on: Plasmodium falciparum W2 (chloroquine-resistant clone); settings: data reported previously; cited from earlier work
[8] = tested on: Aspergillus fumigatus (ATCC 204305); assay: Antimicrobial susceptibility assay, A. fumigatus; format: cell-based; settings: highest test concentration 20 μg/mL
Summary of the method: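 Broth-dilution susceptibility test in medium with 5% Alamar Blue for growth detection. Amphotericin B was the drug control in each assay. IC50 (50% inhibition vs controls) was curve-fitted from duplicate readings. MIC is the lowest concentration with no detectable growth. For MFC, 5 μL from each clear well was moved to agar and incubated until growth appeared.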

[9] = tested on: methicillin-resistant S aureus (MRSA, ATCC 33591); assay: Antimicrobial susceptibility assay, MRSA; format: cell-based, Staphylococcus aureus; settings: highest test concentration 20 μg/mL
Summary of the method: (§1)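 Bacteria were tested by a modified CLSI broth-dilution method, with growth read as optical density. Ciprofloxacin was the drug control in each assay. IC50 (50% inhibition relative to controls) was fitted from duplicate readings. MIC is the lowest concentration with no detectable growth. For MBC, 5 μL from each clear well was transferred to agar and incubated until growth appeared.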

[10] = tested on: C. glabrata (ATCC 90030); assay: Antimicrobial susceptibility assay, C. glabrata; format: cell-based; settings: highest test concentration 20 μg/mL
Summary of the method: (§2)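 Yeasts were tested by a modified CLSI broth-dilution method, with growth monitored by optical density. Amphotericin B was the drug control in each assay. IC50 (50% inhibition vs controls) was curve-fitted from duplicate readings. MIC is the lowest concentration allowing no detectable growth. For MFC, 5 μL from each clear well was plated on agar and incubated until growth was seen.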

[11] = tested on: Candida albicans (ATCC 90028); assay: Antimicrobial susceptibility assay, C. albicans; format: cell-based; settings: highest test concentration 20 μg/mL
Summary of the method: as §2

[12] = tested on: Cryptococcus neoformans (ATCC 90113); assay: Antimicrobial susceptibility assay, C. neoformans; format: cell-based; settings: highest test concentration 20 μg/mL
Summary of the method: as §2

[13] = tested on: Mycobacterium intracellulare (ATCC 23068); assay: Antimicrobial susceptibility assay, M. intracellulare; format: cell-based; settings: highest test concentration 20 μg/mL
Summary of the method: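 Mycobacterium intracellulare (ATCC 23068) was tested by a modified broth susceptibility method, with growth detected in medium containing 5% Alamar Blue. IC50 was fitted against untreated controls from duplicate readings. MIC was taken as the lowest concentration with no detectable growth. For MBC, clear wells were subcultured onto agar and incubated until growth appeared. Ciprofloxacin was included as the drug control in each assay.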

[14] = tested on: Plasmodium falciparum D6 (chloroquine-sensitive clone); assay: In vitro antiplasmodial assay; format: cell-based; settings: chloroquine-sensitive clone D6
[15] = tested on: Staphylococcus aureus (ATCC 29213); assay: Antimicrobial susceptibility assay, S. aureus; format: cell-based; settings: highest test concentration 20 μg/mL
Summary of the method: as §1

[16] = tested on: Transformed THP1 cells; assay: Cytotoxicity to PMA transformed THP1 cells; format: cell-based
[17] = tested on: VERO cells; assay: Cytotoxicity to VERO cells; format: cell-based
[18] = tested on: C. krusei (ATCC 6258); assay: Antimicrobial susceptibility assay, C. krusei; format: cell-based; settings: highest test concentration 20 μg/mL
Summary of the method: as §2

[19] = tested on: Plasmodium falciparum W2 (chloroquine-resistant clone); assay: In vitro antiplasmodial assay; format: cell-based; settings: chloroquine-resistant clone W2
[20] = quoted as basis for basifying to pH 11; no reference given; cited from earlier work
[21] = 26 °C, 72 hours, mean ± S.D. of three observations
[22] = 37 °C, 72 hours, mean ± S.D. of three observations
[23] = amastigotes in THP1 macrophage cultures

SMILES: C[C@@H]1N[C@H](CCCCCCCCCCC2=C[C@@H](CCCCCCCCCC[C@@H]3CC[C@@H](O)[C@H](C)N3)[C@@H]3CCCN3C2)CC[C@H]1O [Compound 3, prosopilosine]
- Leishmania donovani Promastigotes IC50 [1, 21]: 0.17 ± 0.05 µg/mL
- IC90 [1]: 6.33 ± 1.07 µg/mL (≈ 10 µM)
- Leishmania donovani Axenic Amastigotes IC50 [2, 22]: 0.98 ± 0.12 µg/mL
- IC90 [2]: 6.49 ± 0.84 µg/mL (≈ 10.3 µM)
- IC50 [3]: 2.33 ± 0.51 µg/mL (≈ 3.7 µM)
- IC90 [3]: 3.89 ± 0.51 µg/mL (≈ 6.17 µM)

SMILES: C[C@@H]1N[C@H](CCCCCCCCCCc2cc(CCCCCCCCCC[C@H]3CC[C@@H](O)[C@@H](C)N3)c[n+]3c2CCC3)CC[C@H]1O [Compound 5, isoprosopilosidine]
- IC50 [4]: 5.87 ± 0.76 µg/mL
- IC90 [1]: 4.52 ± 0.74 µg/mL
- IC90 [2]: 24.8 ± 3.7 µg/mL
- IC50 ([3]; PMA transformed THP1 cells): 7.92 ± 1.22 µg/mL
- IC90 ([3]; PMA transformed THP1 cells): 19 µg/mL

SMILES: C[C@H]1N[C@@H](CCCCCCCCCCC2=C[C@@H](CCCCCCCCCC[C@H]3CC[C@@H](O)[C@@H](C)N3)[C@@H]3CCCN3C2)CC[C@H]1O [Compound 6, juliprosopine]
- P. falciparum D6 IC50 [5]: 0.22 ± 0.025 µg/mL
- Leishmania donovani Promastigotes IC50 [1, 21]: 0.29 ± 0.05 µg/mL
- IC90 [1]: 1.14 ± 0.21 µg/mL (≈ 1.81 µM)
- Leishmania donovani Axenic Amastigotes IC50 [2, 22]: 1.92 ± 0.19 µg/mL
- IC90 [2]: 6.25 ± 0.47 µg/mL (≈ 9.92 µM)
- VERO IC50 [6]: 5 µg/mL
- P. falciparum W2 IC50 [7]: 0.38 ± 0.05 µg/mL
- IC50 [3]: 3.43 ± 0.32 µg/mL (≈ 5.44 µM)
- IC90 [3]: 7.89 ± 1.2 µg/mL (≈ 12.5 µM)

SMILES: C[C@@H]1N[C@H](CCCCCCCCCCc2cc(CCCCCCCCCC[C@@H]3CC[C@H](O)[C@H](C)N3)c3[n+](c2)CCC3)CC[C@@H]1O [Compound 7, juliprosine]
- A. fumigatus IC50 [8]: -/-/- ((-) = Not active at the highest test concentration of 20 μg/mL)
- A. fumigatus MFC [8]: -/-/- ((-) = Not active at the highest test concentration of 20 μg/mL)
- A. fumigatus MIC [8]: -/-/- ((-) = Not active at the highest test concentration of 20 μg/mL)
- MRSA IC50 [9]: 3.03 µg/mL
- MRSA MBC [9]: 10 µg/mL
- MRSA MIC [9]: 5.0 µg/mL
- C. glabrata IC50 [10]: -/-/- ((-) = Not active at the highest test concentration of 20 μg/mL)
- C. glabrata MFC [10]: -/-/- ((-) = Not active at the highest test concentration of 20 μg/mL)
- C. glabrata MIC [10]: -/-/- ((-) = Not active at the highest test concentration of 20 μg/mL)
- Leishmania donovani Macrophage-Amastigotes IC50 [4, 23]: 3.08 ± 0.43 µg/mL
- Leishmania donovani Macrophage-Amastigotes IC90 [4, 23]: 7.89 ± 1.91 µg/mL
- C. albicans IC50 [11]: -/-/- ((-) = Not active at the highest test concentration of 20 μg/mL)
- C. albicans MFC [11]: -/-/- ((-) = Not active at the highest test concentration of 20 μg/mL)
- C. albicans MIC [11]: -/-/- ((-) = Not active at the highest test concentration of 20 μg/mL)
- C. neoformans IC50 [12]: 0.17 µg/mL
- C. neoformans MFC [12]: 0.63 µg/mL
- C. neoformans MIC [12]: 0.63 µg/mL
- Leishmania donovani Promastigotes IC50 [1, 21]: 1.38 ± 0.23 µg/mL
- Leishmania donovani Promastigotes IC90 [1, 21]: 5.85 ± 0.72 µg/mL
- M. intracellulare IC50 [13]: 0.80 µg/mL
- M. intracellulare MBC [13]: 5 µg/mL
- M. intracellulare MIC [13]: 1.25 µg/mL
- Leishmania donovani Axenic Amastigotes IC50 [2, 22]: 2.58 ± 0.37 µg/mL
- Leishmania donovani Axenic Amastigotes IC90 [2, 22]: 29.8 ± 4.3 µg/mL
- P. falciparum D6 IC50 [14]: 0.17 ± 0.035 µg/mL
- S. aureus IC50 [15]: 3.0 µg/mL
- S. aureus MBC [15]: 10 µg/mL
- S. aureus MIC [15]: 5.0 µg/mL
- Cytotoxicity (Transformed THP1 cells) IC50 [16]: 19.5 ± 1.0 µg/mL
- Cytotoxicity (Transformed THP1 cells) IC90 [16]: >20 µg/mL
- VERO IC50 [17]: >23.8 µg/mL
- C. krusei IC50 [18]: -/-/- ((-) = Not active at the highest test concentration of 20 μg/mL)
- C. krusei MFC [18]: -/-/- ((-) = Not active at the highest test concentration of 20 μg/mL)
- C. krusei MIC [18]: -/-/- ((-) = Not active at the highest test concentration of 20 μg/mL)
- P. falciparum W2 IC50 [19]: 0.15 ± 0.06 µg/mL

SMILES: N=C(N)c1ccc(OCCCCCOc2ccc(C(=N)N)cc2)cc1 [Pentamidine, reference compound]
- IC50 [4]: 3 µg/mL (≈ 8.81 µM)
- Leishmania donovani Macrophage-Amastigotes IC50 [4, 23]: 2.97 ± 0.44 µg/mL
- Leishmania donovani Promastigotes IC50 [1, 21]: 1.06 ± 0.32 µg/mL
- IC90 [1]: 3.86 ± 0.41 µg/mL (≈ 11.3 µM)
- Leishmania donovani Axenic Amastigotes IC50 [2, 22]: 2.09 ± 0.37 µg/mL
- IC90 [2]: 14.7 ± 2.2 µg/mL (≈ 43.2 µM)
- IC50 ([3]; PMA transformed THP1 cells): > 20 µg/mL
- IC90 ([3]; PMA transformed THP1 cells): > 20 µg/mL

SMILES: NCCc1c[nH]c2ccccc12 [tryptamine]
- pKa [20]: 10.2
